# Assay results from ChEMBL document CHEMBL1156127, “Synthesis, anticonvulsant activity and 3D-QSAR study of some prop-2-eneamido and 1-acetyl-pyrazolin derivatives of aminobenzothiazole” (Eur J Med Chem, 2010).
# Legend:
# Mus musculus [1] = species on record: Mus musculus; assay: Protection index, ratio of TD50 to ED50 by MES test for albino mouse; type: functional
# In short: (§1)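 Mice were trained on a 3.2 cm rod turning at 6 rpm, then dosed ip at 20–1000 µmol/kg and tested at 0.5 h. […] PI = TD50/ED50, with ED50 from the MES test.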
# [2] = Neurotoxicity in ip dosed albino mouse during 1 min by rotarod test; type: toxicity, organism-based; conditions: in vivo; in short: as §1
# Mus musculus [3] = assay: Anticonvulsant activity in ip dosed albino mouse assessed as absence of hind limb tonic extension after 0.5 hrs by MES test; type: functional, Hindlimb; conditions: for ED50: Mus musculus, albino, Hindlimb, ip, 0.5 h
# In short: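 Mice given compound ip at 20–1000 µmol/kg, suspended in 0.5% methyl cellulose/water. Seizure induced 0.5 h later by electroconvulsometer, 50 mA, 60 cycle alternating current, 0.25 s via ear clip electrodes. Protection is reduced duration or absence of hind limb tonic extension. ED50 from at least three doses giving 10–90% protection.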
# Mus musculus [4] = assay: Anticonvulsant activity in ip dosed albino mouse treated 0.5 hrs before PTZ challenge by scPTZ test; type: functional
# In short: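 Compound given ip (20–1000 µmol/kg in 0.5% methyl cellulose) 0.5 h before pentylenetetrazole, which was dissolved in 0.9% NaCl and injected subcutaneously in the posterior midline of mice. Onset and severity of convulsions were scored, and ED50 was derived.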
compound,measurement,setting,value
COc1ccc(/C=C/C(=O)Nc2nc3ccccc3s2)cc1,PI,Mus musculus [1],1.24
same,TD50 at 1 min,[2],540 µmol/kg
same,pED50,Mus musculus [3],3.36
same,ED50,Mus musculus [3],435 µmol/kg
COc1ccc(/C=C/C(=O)Nc2nc3ccc(C)cc3s2)cc1O,PI,Mus musculus [1],1.18
same,TD50 at 1 min,[2],321 µmol/kg
same,pED50,Mus musculus [3],3.57
same,ED50,Mus musculus [3],271 µmol/kg
O=C(/C=C/c1ccc(O)cc1)Nc1nc2ccccc2s1,PI,Mus musculus [1],1.78
same,TD50 at 1 min,[2],925 µmol/kg
same,pED50,Mus musculus [3],3.29
same,ED50,Mus musculus [3],517 µmol/kg
CC(=O)N1N=C(Nc2nc3ccc(Cl)cc3s2)CC1c1ccccc1 (stereo unspecified),PI,Mus musculus [1],1.52
same,TD50 at 1 min,[2],245 µmol/kg
same,pED50,Mus musculus [3],3.79
same,ED50,Mus musculus [3],161 µmol/kg
Cc1ccc2nc(NC(=O)/C=C/c3ccco3)sc2c1,PI,Mus musculus [1],1.19
same,TD50 at 1 min,[2],603 µmol/kg
same,pED50,Mus musculus [3],3.3
same,ED50,Mus musculus [3],505 µmol/kg
O=C(/C=C/c1ccc(Cl)cc1)Nc1nc2ccc([N+](=O)[O-])cc2s1,PI,Mus musculus [1],3.03
same,TD50 at 1 min,[2],787 µmol/kg
same,pED50,Mus musculus [3],3.59
same,ED50,Mus musculus [3],259 µmol/kg
CC(=O)N1N=C(Nc2nc3ccccc3s2)CC1c1ccc(O)cc1 (stereo unspecified),PI,Mus musculus [1],2.06
same,TD50 at 1 min,[2],513 µmol/kg
same,pED50,Mus musculus [3],3.6
same,ED50,Mus musculus [3],249 µmol/kg
COc1ccc(C2CC(Nc3nc4ccc(Cl)cc4s3)=NN2C(C)=O)cc1O (stereo unspecified),PI,Mus musculus [1],2.16
same,TD50 at 1 min,[2],276 µmol/kg
same,ED50,Mus musculus [4],132 µmol/kg
same,pED50,Mus musculus [3],3.89
same,ED50,Mus musculus [3],127 µmol/kg
COc1ccc(/C=C/C(=O)Nc2nc3ccc(Cl)cc3s2)cc1O,PI,Mus musculus [1],1.46
same,TD50 at 1 min,[2],470 µmol/kg
same,pED50,Mus musculus [3],3.51
same,ED50,Mus musculus [3],320 µmol/kg
CC(=O)N1N=C(Nc2nc3ccccc3s2)CC1c1ccc(Cl)cc1 (stereo unspecified),PI,Mus musculus [1],1.73
same,TD50 at 1 min,[2],364 µmol/kg
same,pED50,Mus musculus [3],3.68
same,ED50,Mus musculus [3],209 µmol/kg
O=C(/C=C/c1ccc(Cl)cc1)Nc1nc2ccc(Cl)cc2s1,PI,Mus musculus [1],2.82
same,TD50 at 1 min,[2],576 µmol/kg
same,pED50,Mus musculus [3],3.69
same,ED50,Mus musculus [3],204 µmol/kg
COc1ccc(C2CC(Nc3nc4ccc([N+](=O)[O-])cc4s3)=NN2C(C)=O)cc1 (stereo unspecified),PI,Mus musculus [1],1.69
same,TD50 at 1 min,[2],246 µmol/kg
same,ED50,Mus musculus [4],149 µmol/kg
same,pED50,Mus musculus [3],3.84
same,ED50,Mus musculus [3],145 µmol/kg
CC(=O)N1N=C(Nc2nc3ccc([N+](=O)[O-])cc3s2)CC1c1ccc(O)cc1 (stereo unspecified),PI,Mus musculus [1],1.29
same,TD50 at 1 min,[2],210 µmol/kg
same,pED50,Mus musculus [3],3.79
same,ED50,Mus musculus [3],162 µmol/kg
CC(=O)N1N=C(Nc2nc3ccc(C)cc3s2)CC1c1ccco1 (stereo unspecified),PI,Mus musculus [1],1.51
same,TD50 at 1 min,[2],243 µmol/kg
same,pED50,Mus musculus [3],3.79
same,ED50,Mus musculus [3],160 µmol/kg
COc1ccc(C2CC(Nc3nc4ccc([N+](=O)[O-])cc4s3)=NN2C(C)=O)cc1O (stereo unspecified),PI,Mus musculus [1],1.43
same,TD50 at 1 min,[2],256 µmol/kg
same,pED50,Mus musculus [3],3.75
same,ED50,Mus musculus [3],178 µmol/kg
O=C(/C=C/c1ccco1)Nc1nc2ccc(Cl)cc2s1,PI,Mus musculus [1],1.2
same,TD50 at 1 min,[2],658 µmol/kg
same,pED50,Mus musculus [3],3.26
same,ED50,Mus musculus [3],544 µmol/kg
O=C(/C=C/c1ccc(O)cc1)Nc1nc2ccc(Cl)cc2s1,PI,Mus musculus [1],1.28
same,TD50 at 1 min,[2],413 µmol/kg
same,pED50,Mus musculus [3],3.49
same,ED50,Mus musculus [3],322 µmol/kg
Cc1ccc2nc(NC(=O)/C=C/c3ccccc3)sc2c1,PI,Mus musculus [1],1.4
same,TD50 at 1 min,[2],534 µmol/kg
same,pED50,Mus musculus [3],3.42
same,ED50,Mus musculus [3],380 µmol/kg
O=C(/C=C/c1ccccc1)Nc1nc2ccc([N+](=O)[O-])cc2s1,PI,Mus musculus [1],1.3
same,TD50 at 1 min,[2],633 µmol/kg
same,pED50,Mus musculus [3],3.31
same,ED50,Mus musculus [3],485 µmol/kg
COc1ccc(C2CC(Nc3nc4ccccc4s3)=NN2C(C)=O)cc1 (stereo unspecified),PI,Mus musculus [1],1.63
same,TD50 at 1 min,[2],369 µmol/kg
same,pED50,Mus musculus [3],3.65
same,ED50,Mus musculus [3],226 µmol/kg
O=C(/C=C/c1ccccc1)Nc1nc2ccc(Cl)cc2s1,PI,Mus musculus [1],1.34
same,TD50 at 1 min,[2],570 µmol/kg
same,pED50,Mus musculus [3],3.37
same,ED50,Mus musculus [3],425 µmol/kg
Cc1ccc2nc(NC(=O)/C=C/c3ccc(Cl)cc3)sc2c1,PI,Mus musculus [1],2.67
same,TD50 at 1 min,[2],408 µmol/kg
same,pED50,Mus musculus [3],3.82
same,ED50,Mus musculus [3],152 µmol/kg
CC(=O)N1N=C(Nc2nc3ccc([N+](=O)[O-])cc3s2)CC1c1ccc(Cl)cc1 (stereo unspecified),PI,Mus musculus [1],2.48
same,TD50 at 1 min,[2],328 µmol/kg
same,ED50,Mus musculus [4],138 µmol/kg
same,pED50,Mus musculus [3],3.88
same,ED50,Mus musculus [3],132 µmol/kg
O=C(/C=C/c1ccc(O)cc1)Nc1nc2ccc([N+](=O)[O-])cc2s1,PI,Mus musculus [1],1.57
same,TD50 at 1 min,[2],602 µmol/kg
same,pED50,Mus musculus [3],3.42
same,ED50,Mus musculus [3],382 µmol/kg
COc1ccc(C2CC(Nc3nc4ccccc4s3)=NN2C(C)=O)cc1O (stereo unspecified),PI,Mus musculus [1],1.47
same,TD50 at 1 min,[2],382 µmol/kg
same,pED50,Mus musculus [3],3.59
same,ED50,Mus musculus [3],259 µmol/kg
O=C(/C=C/c1ccco1)Nc1nc2ccccc2s1,PI,Mus musculus [1],1.15
same,TD50 at 1 min,[2],898 µmol/kg
same,pED50,Mus musculus [3],3.11
same,ED50,Mus musculus [3],781 µmol/kg
Cc1ccc2nc(NC(=O)/C=C/c3ccc(O)cc3)sc2c1,PI,Mus musculus [1],1.42
same,TD50 at 1 min,[2],387 µmol/kg
same,pED50,Mus musculus [3],3.57
same,ED50,Mus musculus [3],271 µmol/kg
O=C(/C=C/c1ccc(Cl)cc1)Nc1nc2ccccc2s1,PI,Mus musculus [1],1.1
same,TD50 at 1 min,[2],402 µmol/kg
same,pED50,Mus musculus [3],3.44
same,ED50,Mus musculus [3],367 µmol/kg
CC(=O)N1N=C(Nc2nc3ccc([N+](=O)[O-])cc3s2)CC1c1ccco1 (stereo unspecified),PI,Mus musculus [1],1.29
same,TD50 at 1 min,[2],355 µmol/kg
same,pED50,Mus musculus [3],3.56
same,ED50,Mus musculus [3],274 µmol/kg
O=C(/C=C/c1ccccc1)Nc1nc2ccccc2s1,PI,Mus musculus [1],1.28
same,TD50 at 1 min,[2],832 µmol/kg
same,pED50,Mus musculus [3],3.19
same,ED50,Mus musculus [3],646 µmol/kg
COc1ccc(/C=C/C(=O)Nc2nc3ccc(Cl)cc3s2)cc1,PI,Mus musculus [1],1.79
same,TD50 at 1 min,[2],465 µmol/kg
same,pED50,Mus musculus [3],3.59
same,ED50,Mus musculus [3],259 µmol/kg
COc1ccc(/C=C/C(=O)Nc2nc3ccccc3s2)cc1O,PI,Mus musculus [1],1.12
same,TD50 at 1 min,[2],556 µmol/kg
same,pED50,Mus musculus [3],3.31
same,ED50,Mus musculus [3],495 µmol/kg
COc1ccc(/C=C/C(=O)Nc2nc3ccc([N+](=O)[O-])cc3s2)cc1,PI,Mus musculus [1],1.47
same,TD50 at 1 min,[2],466 µmol/kg
same,pED50,Mus musculus [3],3.5
same,ED50,Mus musculus [3],315 µmol/kg
CC(=O)N1N=C(Nc2nc3ccccc3s2)CC1c1ccccc1 (stereo unspecified),PI,Mus musculus [1],1.57
same,TD50 at 1 min,[2],498 µmol/kg
same,pED50,Mus musculus [3],3.5
same,ED50,Mus musculus [3],315 µmol/kg
CC(=O)N1N=C(Nc2nc3ccc(Cl)cc3s2)CC1c1ccco1 (stereo unspecified),PI,Mus musculus [1],1.82
same,TD50 at 1 min,[2],387 µmol/kg
same,pED50,Mus musculus [3],3.67
same,ED50,Mus musculus [3],212 µmol/kg
O=C(/C=C/c1ccco1)Nc1nc2ccc([N+](=O)[O-])cc2s1,PI,Mus musculus [1],1.39
same,TD50 at 1 min,[2],834 µmol/kg
same,pED50,Mus musculus [3],3.22
same,ED50,Mus musculus [3],597 µmol/kg
COc1ccc(/C=C/C(=O)Nc2nc3ccc([N+](=O)[O-])cc3s2)cc1O,PI,Mus musculus [1],2.13
same,TD50 at 1 min,[2],793 µmol/kg
same,pED50,Mus musculus [3],3.43
same,ED50,Mus musculus [3],372 µmol/kg
CC(=O)N1N=C(Nc2nc3ccc(Cl)cc3s2)CC1c1ccc(O)cc1 (stereo unspecified),PI,Mus musculus [1],1.97
same,TD50 at 1 min,[2],210 µmol/kg
same,ED50,Mus musculus [4],107 µmol/kg
same,pED50,Mus musculus [3],3.97
same,ED50,Mus musculus [3],106 µmol/kg
COc1ccc(/C=C/C(=O)Nc2nc3ccc(C)cc3s2)cc1,PI,Mus musculus [1],2.24
same,TD50 at 1 min,[2],468 µmol/kg
same,pED50,Mus musculus [3],3.68
same,ED50,Mus musculus [3],209 µmol/kg
CC(=O)N1N=C(Nc2nc3ccccc3s2)CC1c1ccco1 (stereo unspecified),PI,Mus musculus [1],1.41
same,TD50 at 1 min,[2],538 µmol/kg
same,pED50,Mus musculus [3],3.42
same,ED50,Mus musculus [3],382 µmol/kg
CC(=O)N1N=C(Nc2nc3ccc([N+](=O)[O-])cc3s2)CC1c1ccccc1 (stereo unspecified),PI,Mus musculus [1],1.65
same,TD50 at 1 min,[2],357 µmol/kg
same,pED50,Mus musculus [3],3.67
same,ED50,Mus musculus [3],216 µmol/kg
O=C1NC(=O)C(c2ccccc2)(c2ccccc2)N1 [PHENYTOIN],PI,Mus musculus [1],8.01
same,TD50 at 1 min,[2],110 µmol/kg
same,ED50,Mus musculus [3],13.8 µmol/kg
